# Key:
# Type in all cases: functional
# [1] = tested on: Mammaliicoccus sciuri; test: Bactericidal activity against methicillin-resistant coagulase-negative Staphylococcus sciuri after 24 hrs by plate counting method
# Procedure, shortened: (§1)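 Clinical staphylococcal isolates from patient body fluids, blood, genital secretions, pus or sputum; species by conventional methods or Vitek. Twofold dilutions in Mueller-Hinton broth, inoculum 5 × 10^5 CFU/ml, 37°C aerobic 24 h (CLSI M7-A6 microdilution). About 100 μl from each well without visible growth spread on MHA; 37°C 24 h. MBC = lowest concentration giving no growth on agar.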
# [2] = tested on: Staphylococcus hominis; test: Antimicrobial activity against methicillin-susceptible coagulase-negative Staphylococcus hominis after 24 hrs by broth microdilution method
# Procedure, shortened: (§2)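 Clinical isolates came from blood, body fluids, genital secretions, pus or sputum, identified conventionally or by Vitek. MICs were run by CLSI M7-A6 broth microdilution in Mueller-Hinton broth with 5 × 10^5 CFU/ml inoculum. Agents were twofold serially diluted, starting from 10% DMSO. Drug-free and uninoculated controls were included. Plates were incubated aerobically at 37°C for 24 h; MIC is the lowest concentration giving no visible growth.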
# [3] = tested on: Staphylococcus hominis; test: Antimicrobial activity against methicillin-susceptible coagulase-negative Staphylococcus hominis assessed as susceptible isolates after 24 hrs by broth microdilution method
# [4] = tested on: Staphylococcus hominis; test: Antimicrobial activity against methicillin-susceptible coagulase-negative Staphylococcus hominis assessed as resistant isolates after 24 hrs by broth microdilution method
# [5] = tested on: Staphylococcus hominis; test: Bactericidal activity against methicillin-susceptible coagulase-negative Staphylococcus hominis after 24 hrs by plate counting method; procedure, shortened: as §1
# [6] = tested on: Staphylococcus epidermidis; test: Antimicrobial activity against methicillin-susceptible coagulase-negative Staphylococcus epidermidis after 24 hrs by broth microdilution method; procedure, shortened: as §2
# [7] = tested on: Staphylococcus epidermidis; test: Antimicrobial activity against methicillin-susceptible coagulase-negative Staphylococcus epidermidis assessed as susceptible isolates after 24 hrs by broth microdilution method
# [8] = tested on: Staphylococcus epidermidis; test: Antimicrobial activity against methicillin-susceptible coagulase-negative Staphylococcus epidermidis assessed as resistant isolates after 24 hrs by broth microdilution method
# [9] = tested on: Staphylococcus epidermidis; test: Bactericidal activity against methicillin-susceptible coagulase-negative Staphylococcus epidermidis after 24 hrs by plate counting method; procedure, shortened: as §1
# [10] = tested on: Staphylococcus haemolyticus; test: Antimicrobial activity against methicillin-susceptible coagulase-negative Staphylococcus haemolyticus after 24 hrs by broth microdilution method; procedure, shortened: as §2
# [11] = tested on: Staphylococcus haemolyticus; test: Antimicrobial activity against methicillin-susceptible coagulase-negative Staphylococcus haemolyticus assessed as susceptible isolates after 24 hrs by broth microdilution method
# [12] = tested on: Staphylococcus haemolyticus; test: Antimicrobial activity against methicillin-susceptible coagulase-negative Staphylococcus haemolyticus assessed as resistant isolates after 24 hrs by broth microdilution method
# [13] = tested on: Staphylococcus haemolyticus; test: Bactericidal activity against methicillin-susceptible coagulase-negative Staphylococcus haemolyticus after 24 hrs by plate counting method; procedure, shortened: as §1
# [14] = tested on: Staphylococcus simulans; test: Antimicrobial activity against methicillin-susceptible coagulase-negative Staphylococcus simulans after 24 hrs by broth microdilution method; procedure, shortened: as §2
# [15] = tested on: Staphylococcus simulans; test: Antimicrobial activity against methicillin-susceptible coagulase-negative Staphylococcus simulans assessed as susceptible isolates after 24 hrs by broth microdilution method
# Procedure, shortened: (§3)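 Clinical isolates from blood, body fluids, pus, sputum or genital secretions, identified conventionally or by Vitek, were tested alongside ATCC 29213 and ATCC 12228 controls. CLSI M7-A6 broth microdilution in Mueller-Hinton broth used twofold dilutions from a 10% DMSO solution and 5 × 10^5 CFU/ml inoculum. Drug-free and uninoculated wells served as controls; incubation was aerobic at 37°C for 24 h. MIC was the lowest concentration with no visible growth.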
# [16] = tested on: Staphylococcus simulans; test: Bactericidal activity against methicillin-susceptible coagulase-negative Staphylococcus simulans after 24 hrs by plate counting method; procedure, shortened: as §1
# [17] = tested on: Mammaliicoccus sciuri; test: Antimicrobial activity against methicillin-susceptible coagulase-negative Staphylococcus sciuri after 24 hrs by broth microdilution method; procedure, shortened: as §2
# [18] = tested on: Mammaliicoccus sciuri; test: Antimicrobial activity against methicillin-susceptible coagulase-negative Staphylococcus sciuri assessed as susceptible isolates after 24 hrs by broth microdilution method; procedure, shortened: as §3
# [19] = tested on: Mammaliicoccus sciuri; test: Antimicrobial activity against methicillin-susceptible coagulase-negative Staphylococcus sciuri assessed as resistant isolates after 24 hrs by broth microdilution method
# [20] = tested on: Mammaliicoccus sciuri; test: Bactericidal activity against methicillin-susceptible coagulase-negative Staphylococcus sciuri after 24 hrs by plate counting method; procedure, shortened: as §1
smiles,measurement,setting,value
Cc1onc(-c2ccccc2)c1C(=O)N[C@@H]1C(=O)N2[C@@H]1SC(C)(C)[C@@H]2C(=O)O [OXACILLIN],MBC90,[1],256 µg/mL
same,MBC,"[1]; Mammaliicoccus sciuri, 24 h",1 µg/mL
same,MIC,[2],0.125 µg/mL
same,MIC50,[2],0.125 µg/mL
same,MIC90,[2],0.5 µg/mL
same,Activity,[3],96%
same,Activity,[4],4%
same,MBC50,[5],2 µg/mL
same,MBC90,[5],8 µg/mL
same,MBC,"[5]; Staphylococcus hominis, 24 h",0.25 µg/mL
same,MIC,[6],0.125 µg/mL
same,MIC50,[6],0.125 µg/mL
same,MIC90,[6],0.5 µg/mL
same,Activity,[7],96%
same,Activity,[8],4%
same,MBC50,[9],2 µg/mL
same,MBC90,[9],8 µg/mL
same,MBC,"[9]; Staphylococcus epidermidis, 24 h",0.25 µg/mL
same,MIC,[10],0.125 µg/mL
same,MIC50,[10],0.125 µg/mL
same,MIC90,[10],0.5 µg/mL
same,Activity,[11],96%
same,Activity,[12],4%
same,MBC50,[13],2 µg/mL
same,MBC90,[13],8 µg/mL
same,MBC,"[13]; Staphylococcus haemolyticus, 24 h",0.25 µg/mL
same,MIC,[14],0.125 µg/mL
same,MIC50,[14],0.125 µg/mL
same,MIC90,[14],0.5 µg/mL
same,Activity,[15],96%
same,MBC50,[16],2 µg/mL
same,MBC90,[16],8 µg/mL
same,MBC,"[16]; Staphylococcus simulans, 24 h",0.25 µg/mL
same,MIC,[17],0.125 µg/mL
same,MIC50,[17],0.125 µg/mL
same,MIC90,[17],0.5 µg/mL
same,Activity,[18],96%
same,Activity,[19],4%
same,MBC50,[20],2 µg/mL
same,MBC90,[20],8 µg/mL
same,MBC,"[20]; Mammaliicoccus sciuri, 24 h",0.25 µg/mL
